High-throughput results from PubChem.
NadD block: inhibitors of S. aureus NadD, primary screen, biochemical, colorimetric, uHTS. purified NadD enzyme, colorimetric absorbance read-out. inhibition, % at 20 µM. Nicotinate-nucleotide adenylyltransferase NadD (Staphylococcus aureus N315). AID 602399, 2012. 360,000 compounds, 0.78% hits; in the data active = inhibition above about 26%
ARFGAP1 inh: inhibitors of rat ARFGAP1 GAP activity, primary screen, biochemical, fluorescence polarization, GDP tracer. Arfgap1-stimulated ARF1 GTP hydrolysis, GDP FP detection. inhibition, % at 16.5 µM. 360,000 compounds, 0.26% hits. AID 651572, 2012;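 active = inhibition above a per-plate limit, mean inhibition of low control wells plus 3 SD, cut at about 25% in these data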
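Assay system: Rat Arfgap1 GAP domain (His6, aa 1-136), purified enzyme | Buffer or medium: HEPES 25 mM pH 7.5, NaCl 150 mM, MgCl2, DTT | Schedule: GTP hydrolysis reaction 2 h at 25 °C | Signal: FP of antibody-bound GDP Alexa 633 tracer, ex 620/em 688 nm | Measure: Percent inhibition of Arfgap1-stimulated GTP hydrolysis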
ASAP1 GAP inh: inhibitors of human ASAP1 ArfGAP activity, primary screen, biochemical, fluorescence polarization; Arf-GAP with SH3 domain, ANK repeat and PH domain-containing protein 1 (Homo sapiens), …; 360,000 compounds, 0.19% hits; ASAP1-stimulated ARF1 GTP hydrolysis, GDP FP detection; inhibition, % at 16.5 µM; in the data active = inhibition above about 25%
Target sequence (Q9ULH1 325-724 limits assumed): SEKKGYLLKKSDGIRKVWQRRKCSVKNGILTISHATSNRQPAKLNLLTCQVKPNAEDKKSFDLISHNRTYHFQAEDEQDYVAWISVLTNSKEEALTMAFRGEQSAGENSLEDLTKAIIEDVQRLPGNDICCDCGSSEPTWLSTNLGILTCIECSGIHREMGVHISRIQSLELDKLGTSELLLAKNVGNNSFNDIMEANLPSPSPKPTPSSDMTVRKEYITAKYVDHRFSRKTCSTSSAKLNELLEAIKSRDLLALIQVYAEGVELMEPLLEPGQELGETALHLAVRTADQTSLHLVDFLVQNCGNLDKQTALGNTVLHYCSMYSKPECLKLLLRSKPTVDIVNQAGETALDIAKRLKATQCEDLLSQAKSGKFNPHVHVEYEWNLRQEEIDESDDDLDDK
rCAG RNA binder: binders of r(CAG) RNA repeats, primary screen, biochemical, fluorescence; inhibition, % at 3 µM; 370,000 compounds, 1.3% hits; r(CAG) RNA repeat, TO-PRO-1 dye displacement fluorescence;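 active = inhibition above the plate cutoff, the mean of all test compounds on that plate plus 3 SD, cut at about 35% in these data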;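 also: higher means more dye released from RNA so lower well fluorescence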
rCAG binder conf: small molecules binding CAG repeat RNA – biochemical, fluorescence, confirmation; 4,300 compounds, 70% hits; AID 652065, 2013; r(CAG) RNA repeat, TO-PRO-1 dye displacement fluorescence; inhibition, % at 3 µM; shares compounds with rCAG RNA binder;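 active = inhibition above a per-plate cutoff, the mean inhibition of sample wells plus 3 SD, cut at about 35% in these data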;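 also: loss of TO-PRO-1 fluorescence as compound displaces dye from 1x1 AA loop RNA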
dCAG dye counter: displacement of TO-PRO-1 from CAG DNA duplex, counter-screen for rCAG RNA repeat binder project, biochemical, fluorescence, TO-PRO-1 dye, d(CAG) DNA oligo | shares compounds with rCAG RNA binder | d(CAG) DNA oligo TO-PRO-1 dye displacement | inhibition, % at 3 µM | 4,300 compounds, 94% hits;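 active = inhibition above its plate's cutoff, the mean test-well inhibition plus 3 SD, cut at about 4.8% in these data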;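 also: hits displace the dye from DNA and so lower well fluorescence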
Of the large screens only hits and unclear results are named; the others gave an inactive call (follow-up assays come after a bar, where shown). A selection: hits, their analogues and other compounds. The true share with any hit is near 2.2%.

O=C(Cn1cc2c(n1)CCCCC2)NCc1ccccc1	rCAG RNA binder 40.5 | rCAG binder conf inactive | dCAG dye counter inactive
Cc1cccc(CCNC(=O)CSc2nc3c([nH]2)c(=O)n(C)c(=O)n3C)c1	none (no result: NadD block, ARFGAP1 inh, ASAP1 GAP inh)
O=C(COc1ccc(-c2ccccc2)cc1)N/N=C/c1ccccc1Br	none
Cc1ccccc1C(=O)N1CCC[C@@H]1C(=O)N1CCC[C@H]1C(=O)NCc1ccncc1	none
CCCCCCCCCC(=O)N1c2ccccc2NC(=O)C1CC(=O)Nc1ccc(C(=O)O)cc1 (stereo not drawn)	rCAG RNA binder 74 | rCAG binder conf 70 | dCAG dye counter 30
O=S1(=O)c2ccccc2-c2c(nnn2Cc2ccccc2)CN1C1CC1	none (no result: NadD block, ARFGAP1 inh, ASAP1 GAP inh)
COC(=O)[C@]12C[C@H](CC(=O)NCc3cccc(C(F)(F)F)c3)C(=O)N(Cc3ccccc3)C1=C[C@H](COCc1ccccc1)O[C@@H]2C	none (no result: NadD block, ARFGAP1 inh, ASAP1 GAP inh)
CCN1CCN(C(=O)Cn2ncc3c([nH]c4ccccc43)c2=O)CC1	none
Brc1ccc(/C=N/Nc2nncc(-c3ccccc3)n2)o1	none (no result: NadD block)
Cc1noc(NS(=O)(=O)c2ccc(N/C=C\C(=O)c3cccc4ccccc34)cc2)c1C	rCAG RNA binder 72 | rCAG binder conf 81 | dCAG dye counter 46
O=C(O)c1c2c(nc3ccc(S(=O)(=O)N4CCC(C(=O)NC5CCCCCC5)CC4)cc13)CCCC2	rCAG RNA binder 36.0 | rCAG binder conf 40.7 | dCAG dye counter 13.3
Cc1ccc(-c2nc(-c3ccc(Cl)cc3)sc2CC(=O)O)c(C)c1	rCAG RNA binder 45 | rCAG binder conf inactive | dCAG dye counter 8.7
Cc1nnc2n(-c3ccccc3)c(=O)c3c4c(sc3n12)CC(C)CC4 (stereo not drawn)	none
N#CC1=C2SCN(c3ccc(F)cc3)CN2C(=O)CC1c1cccc(F)c1 (stereo not drawn)	none
COC(=O)c1sc(N2C(=O)C(=O)/C(=C(/O)c3ccccc3)C2c2ccco2)nc1C (stereo not drawn)	rCAG RNA binder 37.5 | rCAG binder conf inactive | dCAG dye counter 6.3
NC(CSC1(c2ccc(F)cc2)c2ccccc2-c2ccccc21)C(=O)O (stereo not drawn)	none
CCCc1nc2cc(C)c(Br)c(C)n2c1Cc1ccccc1OC	none
COC(=O)[C@]12CCCCC=C1N(CCc1ccc(OC)c(OC)c1)C(=O)[C@H](CC(=O)N1CCCCC1)C2	none (no result: NadD block)
Cc1ccc(NC(=O)NNC(=O)CCn2nc(C)c([N+](=O)[O-])c2C)cc1C	none (no result: NadD block, ARFGAP1 inh, ASAP1 GAP inh)
O=C1CC(=O)NC(SCC(=O)Nc2ccccc2[N+](=O)[O-])=N1	rCAG RNA binder 40.6 | rCAG binder conf 52.0 | dCAG dye counter 24.1
O=[N+]([O-])c1ccc(S(=O)(=O)NN=Cc2ccc(Cl)c(Cl)c2)cc1	none
CC1CCc2sc3c(c2C1)c(=O)n(CC(=O)O)c(=O)n3Cc1ccc(Cl)cc1 (stereo not drawn)	rCAG RNA binder 54.3 | rCAG binder conf 48.6 | dCAG dye counter 13.3
CCOc1ccc(C(=O)/C=C/Nc2ccc(S(=O)(=O)Nc3onc(C)c3C)cc2)cc1	rCAG RNA binder 42 | rCAG binder conf 64 | dCAG dye counter 25
CC1(C(=O)NS(=O)(=O)c2ccc(Cl)cc2)CCN1C(=O)CCc1ccc(Cl)cc1Cl (stereo not drawn)	rCAG RNA binder 52 | rCAG binder conf 49 | dCAG dye counter 13
CC1(C)CC(=O)C2=C(C1)OC1=C(C(=O)CC(C)(C)C1)C2c1cc([N+](=O)[O-])cc([N+](=O)[O-])c1O	rCAG RNA binder 53 | rCAG binder conf 64 | dCAG dye counter 24
CCn1c2ccccc2c2cc(NC(=O)c3cc4c(C)nn(-c5ccccc5)c4s3)ccc21	none (no result: NadD block, ARFGAP1 inh, ASAP1 GAP inh)
COc1ccc([C@H]2C[C@@H](O)[C@H](n3cc(COC(=O)c4ccccc4)nn3)CN2CC2CCCCC2)cc1	none
CCC(C)[C@H](NC(=O)Nc1ccc(C)cc1C)C(=O)O (stereo partly drawn)	rCAG RNA binder 64 | rCAG binder conf inactive | dCAG dye counter inactive
COC(=O)C1CN(Cc2cn(Cc3ccc(F)cc3)nn2)CCS(=O)(=O)N1Cc1ccc(C)cc1 (stereo not drawn)	none (no result: NadD block, ARFGAP1 inh, ASAP1 GAP inh)
